This note sets out measurements from ChEMBL document CHEMBL4673246, “Directing Drugs to Bugs: Antibiotic-Carbohydrate Conjugates Targeting Biofilm-Associated Lectins of Pseudomonas aeruginosa” (J Med Chem, 2020).

pIC50: −log10 of the molar value. ≈ marks a conversion by molar mass, not a printed value.

For data set [1], the target named is DNA gyrase (Escherichia coli, UniProt P0AES4+P0AES6). The data set is described as follows: Inhibition of Escherichia coli DNA gyrase using relaxed PBR322 plasmid DNA as substrate incubated for 30 mins by ethidium bromide staining based agarose gel electrophoresis method. In kind it is protein-complex assay. The procedure, abridged: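 E. coli gyrase supercoiling kit. Relaxed pBR322 plus 1 U gyrase per reaction, compound serially diluted in 5% DMSO; 30 min at 37 °C. Stopped with STE buffer and CHCl3/isoamyl alcohol; 1% agarose gel, ethidium bromide stain. Supercoiled band intensity fitted with a four-parameter model, bottom fixed at 0, for IC50; at least three experiments.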

Data set [2] has as its system Pseudomonas aeruginosa. Put plainly: Antibacterial activity against Pseudomonas aeruginosa PAO1 assessed as growth inhibition after 18 to 20 hrs in presence of PMBN by broth microdilution assay. To be noted: time 18-20 hrs. In kind it is functional. The method, boiled down:
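Broth microdilution per EUCAST guidelines in Müller-Hinton broth II (Ca2+/Mg2+ supplemented, pH 7.3). Colonies from overnight LB-agar plates were suspended to OD600 0.08–0.13, diluted 1:100, final inoculum 5 × 10^5 CFU/mL. PMBN at 2 μg/mL was added to the inoculum where indicated. Incubation 37 °C, 18–20 h. MIC was the lowest concentration with no visible growth. At least three independent experiments.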

The subject of data set [3] is Pseudomonas aeruginosa. Put plainly: Antibacterial activity against Pseudomonas aeruginosa PA14 assessed as growth inhibition after 18 to 20 hrs in presence of PMBN by broth microdilution assay. In kind it is functional. The following applies: time 18-20 hrs. The procedure, abridged: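 Cation-supplemented Mueller-Hinton broth II; final inoculum 5 × 10^5 CFU/mL. Incubated at 37 °C for 18–20 h. MIC read visually as the lowest concentration without growth; at least three independent experiments.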
On the technique in general: Broth dilution looks for growth in wells or tubes with falling amounts of substance.

Data set [4] deals with Pseudomonas aeruginosa. Put plainly: Antibacterial activity against Pseudomonas aeruginosa PAO1 assessed as growth inhibition after 18 to 20 hrs by broth microdilution assay. In kind it is functional. The following applies: time 18-20 hrs. The method, boiled down:
(§1)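 Overnight LB-agar colonies suspended to OD600 0.08–0.13, diluted 1:100; final inoculum 5 × 10^5 CFU/mL. 37 °C, 18–20 h, humid. MIC = lowest concentration without visible growth; range from at least three independent experiments.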

Data set [5] deals with Pseudomonas aeruginosa. Put plainly: Antibacterial activity against Pseudomonas aeruginosa PA14 assessed as growth inhibition after 18 to 20 hrs by broth microdilution assay. In kind it is functional. The following applies: time 18-20 hrs. The method, boiled down: as §1
For data set [6], the system named is Escherichia coli. The data set is described as follows: Antibacterial activity against Escherichia coli K-12 MG1655 assessed as growth inhibition after 18 to 20 hrs by broth microdilution assay. In kind it is functional. To be noted: time 18-20 hrs. The method, boiled down:
as §1

The nature of data set [7]: Inhibition of Pseudomonas aeruginosa PAO1 LecB expressed in Escherichia coli BL21(DE3) cells incubated for 4 to 8 hrs by (N-(fluorescein-5-yl)-N'-(alpha-L-fucopyranosyl ethylene)thiocarbamide) reporter based fluorescence polarization assay. For orientation: Polarisation of emitted light reports the rotation of a fluorescent probe.
The test system of data set [8] is Staphylococcus carnosus. The data set is described as follows: Antibacterial activity against Staphylococcus carnosus DSM 20501 assessed as growth inhibition after 18 to 20 hrs by broth microdilution assay. In kind it is functional. The following applies: time 18-20 hrs. The method, boiled down: as §1
In data set [9] the test system is Pseudomonas aeruginosa. Put plainly: Antibacterial activity against Pseudomonas aeruginosa PA14 harboring LecB deletion mutant assessed as growth inhibition after 18 to 20 hrs by broth microdilution assay. In kind it is functional. To be noted: time 18-20 hrs. The method, boiled down:
as §1

The nature of data set [10]: Protein binding in human plasma at 1 uM measured up to 6 hrs by LC-MS/MS analysis. In kind it is ADME, cell-free. The procedure, abridged: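 Rapid equilibrium dialysis: human plasma diluted with PBS pH 7.4 on one side, PBS on the other, compound at 1 μM final. Shaken at 37 °C for 6 h. Sampled at 0, 5 and 6 h and quantified by LC-MS/MS. Binding calculated from the concentration difference between chambers. Warfarin as control.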

Data set [11] is described as follows: Cytotoxicity against human A549 cells assessed as growth inhibition at 100 uM after 48 hrs by MTT assay relative to control. In kind it is cell-based. To be noted: read-out: GI. The procedure, abridged:
(§2)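 MTT assay: HEK293 or A549 cells seeded at 2 × 10^5 per well. Compounds (final DMSO 1%) were added 24 h after seeding. Living cell mass was read after 48 h.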
On the technique in general: Formazan colour is commonly taken as a measure of viable cells.

Data set [12] can be described thus: Cytotoxicity against HEK293 cells assessed as growth inhibition at 100 uM after 48 hrs by MTT assay relative to control. In kind it is cell-based. To be noted: human, read-out: GI. The method, boiled down:
as §2

Data set [13] is described as follows: Half life in human plasma at 40 uM measured up to 150 mins by LC-MS/MS analysis. In kind it is ADME, cell-free.
Data set [14] has as its system Pseudomonas aeruginosa. Put plainly: Antibacterial activity against Pseudomonas aeruginosa PA14 harboring LecA deletion mutant assessed as growth inhibition after 18 to 20 hrs by broth microdilution assay. The following applies: time 18-20 hrs. In kind it is functional. The method, boiled down:
as §1

Data set [15] can be described thus: Inhibition of Pseudomonas aeruginosa PA14 LecB expressed in Escherichia coli BL21(DE3) cells incubated for 4 to 8 hrs by (N-(fluorescein-5-yl)-N'-(alpha-L-fucopyranosyl ethylene)thiocarbamide) reporter based fluorescence polarization assay.
Data set [16] has as its system Escherichia coli. Put plainly: Antibacterial activity against Escherichia coli DSM 1116 assessed as growth inhibition after 18 to 20 hrs by broth microdilution assay. In kind it is functional. The following applies: time 18-20 hrs. The method, boiled down: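 Broth microdilution per EUCAST guidelines in Müller-Hinton broth II (Ca2+/Mg2+ supplemented, pH 7.3). Test range 128 to 0.125 μg/mL, from DMSO stocks. Colonies from overnight LB-agar plates were suspended to OD600 0.08–0.13, diluted 1:100, final inoculum 5 × 10^5 CFU/mL. PMBN at 2 μg/mL was added to the inoculum where indicated. Incubation 37 °C, 18–20 h. MIC was the lowest concentration with no visible growth. At least three independent experiments.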

The nature of data set [17]: Clearance in mouse liver microsomes. In kind it is ADME, Microsome.
Data set [18] can be described thus: Clearance in human liver microsomes. In kind it is ADME, Microsome.

As for `C#CCN1CCN(c2cc3c(cc2F)c(=O)c(C(=O)O)cn3C2CC2)CC1`, in data set [1], the pIC50 – broadly, the negative decadic logarithm of the IC50, by convention in mol/L – was 6.15. The MIC (as a rule, the lowest concentration found to suppress growth) in data set [2] stood at 1 µg/mL; in [3], 0.025 µg/mL; in data set [4] it was 4 µg/mL (≈ 10.8 µM); in [5] it was 2 µg/mL (≈ 5.41 µM).

`C[C@@H]1O[C@H](CNS(=O)(=O)c2ccc(CCn3cc(CN4CCN(c5cc6c(cc5F)c(=O)c(C(=O)O)cn6C5CC5)CC4)nn3)s2)[C@@H](O)[C@H](O)[C@@H]1O`: the MIC is 8 µg/mL (≈ 10.5 µM) in data set [6]; not below 64 µg/mL in [8]; 64 µg/mL (≈ 84 µM) in data set [9]; 32 µg/mL in [2]; 64 µg/mL in data set [3]; not below 64 µg/mL in [14]. Besides, the MIC in data set [4] is not below 64 µg/mL; in [16], 16 µg/mL (≈ 21 µM); in [5], 64 µg/mL (≈ 84 µM). Further, the pIC50 is 5.63 in data set [7] and 5.65 in [15]. In data set [10], the PPB was found to be 75%. Further, the inhibition at 48 h, 100 µM in data set [11] is -9%; in data set [12] it was 11%. Further, the half-life – broadly, the time needed for the level to fall by half in the phase considered – at […], 40 µM in data set [13] is more than 2.5 h. Moreover, the microsomal CLint – broadly, the capacity of the preparation to metabolise the compound, expressed as a volume cleared per time – came out at 10 µL/min/mg in [17] and 15 µL/min/mg in data set [18].
